The subject of experiment [1] is Mycobacterium tuberculosis. Put plainly: Displacement of UDP-fluorescein from non-reduced form of Mycobacterium tuberculosis UDP-galactopyranose mutase by fluorescence polarization assay relative to control. Further details: concentration or dose not given beside the values. To be noted: concentration not given here. The gist of the method: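 Single-point fluorescence polarization competition with inhibitor at 1 mM final. Non-reduced recombinant Mt UGM at 580 nM with 18 nM UDP-fluorescein probe. Read at room temperature in sodium phosphate buffer pH 7.0. Reported as percent inhibition; screening also done at 100 µM. Kd followed when inhibition at 1 mM exceeded 30%.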
In general terms: In fluorescence polarisation assays a small probe gives low polarisation when free and higher when bound to something large.

A short description of experiment [2]: Displacement of UDP-fluorescein from non-reduced form of Mycobacterium tuberculosis UDP-galactopyranose mutase by fluorescence polarization assay. An outline of the steps: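 Recombinant Mt UGM (pET-29b construct) used dialysed and non-reduced at 580 nM. UDP-fluorescein probe at 18 nM. Inhibitors titrated over 0–1 mM. Kd derived from competitive fluorescence polarization. Probe affinity measured by enzyme dilutions in 50 mM sodium phosphate pH 7.0 at room temperature, in triplicate.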

The test system of experiment [3] is Mycobacterium tuberculosis. Put plainly: Antitubercular activity against Mycobacterium tuberculosis mc2 6230 assessed as inhibition of bacterial growth incubated for 7 days by broth dilution method. To be noted: mc2 6230, 168 h. The format is functional. An outline of the steps: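 Pantothenate-auxotrophic Mt mc²6230 grown in 7H9/OADC plus 109 µM pantothenic acid at 37°C without agitation. Broth microdilution started from culture at OD600 0.05. Twofold series covered 1.5–100 µg/ml. Plates were read after 7 days at 37°C. MIC is the lowest concentration with no visible turbidity change. Duplicates were run on three independent occasions.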
In general terms: Broth dilution looks for growth in wells or tubes with falling amounts of substance.

Experiment [4] concerns Mycobacterium tuberculosis. Description: Inhibition of reduced form of Mycobacterium tuberculosis UDP-galactopyranose mutase assessed as conversion of UDP-Galf to UDP-Galp at 0.5 mM using UDP-Galf as substrate compound incubated with enzyme at 5 mins after enzyme reduction with sodium dithionite by HPLC analysis relative to control. An outline of the steps: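 Recombinant Mt UGM (60 nM) in 100 mM NaH₂PO₄ pH 7.4 at room temperature. Enzyme pre-incubated 5 min, then reduced with 12.5 mM sodium dithionite and incubated with or without inhibitor. UDP-α-Galf (25 µM final) added. Samples taken at five times and quenched in liquid N₂. Conversion to UDP-Galp quantified by C18 HPLC with UV detection at 262 nm.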

The test system of experiment [5] is Mycobacterium tuberculosis. Put plainly: Antitubercular activity against Mycobacterium tuberculosis mc2 6230 assessed as inhibition of bacterial growth at 30 ng/ml incubated for 7 days by broth dilution method. Type of experiment: functional, organism-based. The gist of the method:
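Mt mc²6230 pantothenate auxotroph grown at 37°C static in 7H9 broth with OADC and 109 µM pantothenic acid. Log-phase culture diluted to OD600 0.05. Compound serially diluted 2-fold from a 10 mg/ml DMSO stock. Plates wrapped and incubated at 37°C for 7 days. Isoniazid served as positive control and DMSO as vehicle control. Growth was read visually as turbidity.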

≈ marks a conversion by molar mass, not a printed value. Calls of active or inactive are those of the source. The rule behind the calls is not given here.

The text below walks through data of ChEMBL document CHEMBL4622920, “Synthesis and evaluation of heterocycle structures as potential inhibitors of Mycobacterium tuberculosis UGM” (Bioorg Med Chem, 2020).

One may read the inhibition as the change of the read-out against control, counted positive when it falls. In experiment [1], `CC1=C(c2cc3ccccc3o2)C(=O)O/C1=C\C(C)C` registered an inhibition of 0%. The same measure, in the same setting: to `CC1=C(c2ccoc2)C(=O)O/C1=C\C(C)C` belongs 5.2%; to `CC1=C(c2ccncc2)C(=O)O/C1=C\C(C)C`, 3%. Same read-out and setting: the figure for `O=C1O/C(=C(/I)c2ccccc2)Cn2c1c(I)c1ccccc12` is 22.8%. The Kd is the constant that tells how readily two partners part at equilibrium. In experiment [2], `C[N+](C)(C)CC(=O)N/N=C/c1ccc(O)c(O)c1` showed a Kd of 3 µM. `C#CCn1c(C(=O)O)c(I)c2cc(OC)ccc21` gave an inhibition in experiment [1] of 15%. A word on the MIC: it is the lowest concentration that inhibits growth of the organism. As to `CCCCC#C/C=C1\Cn2c(c(I)c3cc(OC)ccc32)C(=O)O1`, the MIC in experiment [3] came to 50 µg/mL (≈ 115 µM). Moreover, in experiment [4], the inhibition was 95.5%. The compound further yielded a Kd in experiment [2] of 61.3 µM. On to `CC1=C(c2ccc(-c3ccccc3)cc2)C(=O)O/C1=C\C(C)C`, for which the inhibition in experiment [1] was determined as 19.2%. As to `O=C(O)C(Cc1ccc(I)cc1)NC1NC(c2ccc(Cl)c(Cl)c2)=CS1` (centres undefined), in experiment [2], the Kd amounted to 8 µM. For the compound `C#CCn1c(C(=O)O)c(I)c2ccccc21`, the inhibition in experiment [1] came out at 7.4%. For the compound `NNC(=O)c1ccncc1`, the inhibition entry in experiment [5] was “Active”.

Consider `CC1=C(c2ccc(F)cc2)C(=O)O/C1=C\C(C)C`, for which, in experiment [1], the inhibition stood at 9%. Take `C#CCn1c(C(=O)OC)cc2cc(F)ccc21`: the inhibition in experiment [1] was determined as 0%. Consider `O=c1ccn([C@@H]2O[C@H](COP(=O)(O)OP(=O)(O)O[C@H]3O[C@@H]([C@H](O)CO)C(F)(F)C3(F)F)[C@@H](O)[C@H]2O)c(=O)[nH]1`, for which, in experiment [2], the affinity, expressed as Kd, was 53 µM.

`COC(=O)c1cn(Cc2ccccc2)c2ccccc12`: the inhibition in experiment [1] worked out at 5.1%. Regarding `O=C1O/C(=C/I)Cn2c1c(I)c1ccccc12`, the affinity in experiment [2], expressed as Kd, was 2000 µM. This compound came in with an inhibition in experiment [1] of 61.6%. As to `CCCCC#C/C=C1\Cn2c(c(I)c3ccccc32)C(=O)O1`, the MIC in experiment [3] was 6.2 µg/mL (≈ 15.3 µM). Moreover, the inhibition in experiment [4] was determined as 72.9%. Besides, in experiment [2], the affinity, expressed as Kd, was 66 µM. Take `COC(=O)c1[nH]c2cc3c(cc2c1I)OCO3`: the inhibition in experiment [1] is 23.1%. On the same count and under the same terms, to `C/C(I)=C1/Cn2c(c(I)c3ccccc32)C(=O)O1` belongs 14.9%; to `COC(=O)c1[nH]c2ccccc2c1I`, 11.5%; to `O=C1O/C(=C/I)Cn2c1c(I)c1cc(F)ccc12`, 19.1%. As to `CCCCC#C/C=C1\Cn2c(c(I)c3cc4c(cc32)OCO4)C(=O)O1`, the MIC in experiment [3] amounted to 3.1 µg/mL (≈ 6.9 µM). Further, the inhibition in experiment [4] turned out to be 60.2%. This compound had a Kd in experiment [2] of 58.3 µM. `CC1=C(Br)C(=O)O/C1=C\C(C)C` registered an inhibition in experiment [1] of 7.3%. Same read-out and setting: the figure for `COc1ccc2cc(C3=C(C)/C(=C/C(C)C)OC3=O)ccc2c1` is 7.4%. `C#CCn1c(C(=O)O)c(I)c2cc3c(cc21)OCO3` registered a Kd in experiment [2] of 220 µM. In experiment [1], this compound returned an inhibition of 46.2%. On to `COC(=O)c1cc2ccccc2[nH]1`, for which the inhibition in experiment [1] turned out to be 2%.
